One assay relates to K562 cells. Nature of the assay: Cytotoxicity. It counts as cell-based. As to conditions: Homo sapiens, K562, 72 h, read-out: Antiproliferative activity IC50, K562 cells. In short, it runs like this:
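K562 cells were grown in RPMI-1640 with 10% heat-inactivated FBS and penicillin/streptomycin at 37°C, 5% CO2. Seeded at 8,000 cells/well, rested 24 h, then exposed 72 h to a concentration series. MTS reagent was added in phenol-red-free DMEM for 1 h at 37°C and absorbance read at 490 nm. Response was taken relative to control and IC50 fitted. Triplicates per experiment, 3–4 experiments.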

The next assay has as its system p62. Kind of assay: mRNA expression. It counts as cell-based, human. As to conditions: RAJI cells, ibrutinib 15 µM, 24 h. In short, it runs like this: (§1)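 RAJI cells treated 24 h with test nanomaterial (347, 174, 84 µM) or reference BTK inhibitor (30, 15 µM). Total RNA extracted with TRIzol and 1 µg reverse-transcribed. qPCR run as 95°C 60 s, then 40 cycles of 95°C 15 s, primer-specific annealing 30 s, 72°C 30 s, with melt-curve check. Expression by 2−ΔΔCT vs HPRT1. ≥4 experiments, mean ± SD, ANOVA with Dunnett's test vs untreated.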

A further assay concerns BTK. Nature of the assay: mRNA expression. It counts as cell-based, human. The note with it: RAJI cells, ibrutinib, 24 h. In short, it runs like this: as §1
For a further assay, the system named is TLR8. Kind of assay: mRNA expression. As to conditions: RAJI cells, 24 h. The assay is classed as cell-based, human. In short, it runs like this:
as §1

For the next assay, the system named is NFAT. Kind of assay: mRNA expression. The assay is classed as cell-based, human. The note with it: RAJI cells, 24 h. In short, it runs like this: as §1
The next assay concerns ARID3A. Nature of the assay: mRNA expression. It counts as cell-based, human. As to conditions: RAJI cells, 30 µM ibrutinib, 24 h. A digest of the protocol:
as §1

For a further assay, the system named is c-Myc. Kind of assay: Immunoblotting in RAJI cells after anti-IgM stimulation. The assay is classed as cell-based, human. As to conditions: 20 µM ibrutinib, 24 h. In short, it runs like this:
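RAJI cells seeded at 500,000 per dish. Next day they were stimulated with anti-human IgM (12 µg/mL, 10 min), then the medium was replaced with test nanomaterial (347, 174 µM) or reference inhibitor (20 µM) for 24 h. Lysed on ice in RIPA with protease/phosphatase inhibitors and EDTA, then BCA-normalised SDS-PAGE onto nitrocellulose. Primary antibodies 1:1000 overnight at 4°C, loading controls 1:2000, HRP secondary, chemiluminescence, densitometry. 4–5 experiments.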

In assay [1] the test system is calcium levels in RAJI cells. Kind of assay: Calcium assay. The assay is classed as cell-based, human. As to conditions: 24 h, HDGF 347 and 174 µM, ibrutinib 30 and 15 µM. A digest of the protocol:
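RAJI cells seeded at 40,000/well and held 24 h at 37°C. Medium was replaced with test nanomaterial (347, 174 µM) or reference BTK inhibitor (30, 15 µM) for 24 h. Cells were washed in cold PBS, loaded with Fluo-4 AM (5 µM, 30 min, 37°C), washed, and resuspended in serum-free, phenol-red-free DMEM. Fluorescence read at ex 485/em 520 nm. ≥3 experiments, mean ± SD, ANOVA with Dunnett's test vs untreated.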

Each structure is given as a SMILES string.

A word on the IC50: it is the concentration at which inhibition is half-maximal. In the case of `C=CC(=O)N1CCC[C@@H](n2nc(-c3ccc(Oc4ccccc4)cc3)c3c(N)ncnc32)C1` [ibrutinib], the IC50 in the assay with K562 cells turned out to be 850 nM. For the same molecule, in the assay with p62, the “Expression of p62” value was “almost three-fold increase”. For the same molecule, the BTK gene expression result with BTK was “increased”. In the assay on TLR8, the “Expression of TLR8” value is “significant decrease”. For the same molecule, the “Expression of NFAT” value in the assay with NFAT was “significant decrease”. Further, the “Expression of ARID3A” value with ARID3A was “almost two-fold downregulation”. The c-Myc protein expression result with c-Myc was “slight downregulation”. Also, in assay [1], the Cellular calcium levels entry was “drop dramatically”.

These data come from paper PMC10072273 (International Journal of Nanomedicine, 2023).
